From ChEMBL document CHEMBL5058577, “EUbOPEN Chemogenomics Library 2 (Multiplex)” (2022)

Test system: Fibroblast
Experiment: Multiplex assay against human fibroblast
Format: toxicity, cell-based
How it was run: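 Per cents of healthy-nucleus cells form the tubulin, mitochondrial-mass and membrane-permeability phenotype values. Live cells were stained at seeding with Hoechst33342, BioTracker Green Microtubule Cytoskeleton Dye, MitoTracker Red and Annexin V Alexa Fluor 680. After compound addition they were imaged on a CQ1 microscope at 37°C and 5% CO2, and CellPathfinder machine-learning gating split them into Hoechst high-intensity objects or normal cells, normal cells into healthy, pyknosed or fragmented nuclei, and pyknosed cells into mitotic or apoptotic.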

[1] = 12 h, 1 µM, compound concentration 1 uM, replicate 1
[2] = 12 h, 1 µM, compound concentration 1 uM, replicate 2
[3] = 12 h, 10 µM, compound concentration 10 uM, replicate 1
[4] = 12 h, 10 µM, compound concentration 10 uM, replicate 2
[5] = 24 h, 1 µM, compound concentration 1 uM, replicate 1
[6] = 24 h, 1 µM, compound concentration 1 uM, replicate 2
[7] = 24 h, 10 µM, compound concentration 10 uM, replicate 1
[8] = 24 h, 10 µM, compound concentration 10 uM, replicate 2
[9] = 48 h, 1 µM, compound concentration 1 uM, replicate 1
[10] = 48 h, 1 µM, compound concentration 1 uM, replicate 2
[11] = 48 h, 10 µM, compound concentration 10 uM, replicate 1
[12] = 48 h, 10 µM, compound concentration 10 uM, replicate 2

Compound: Cc1ccc(/C(=C\CN2CCCC2)c2ccccn2)cc1 [TRIPROLIDINE]
- Population Apoptotic (%) [1]: 52%
- Population Fragmented Nuclei (%) [1]: 17%
- Population Healthy Nuclei (%) [1]: 64%
- Population Hoechst High Intensity Objects (%) [1]: 3%
- Population Membrane Permeable-Phenotype (%) [1]: 0%
- Population Mitochondria Different-Phenotype (%) [1]: 9%
- Population Mitotic Cells (%) [1]: 47%
- Population Normal (%) [1]: 96%
- Population Pyknosed Nuclei (%) [1]: 18%
- Population Tubulin-Different-Phenotype (%) [1]: 29%
- Total Cell Count [1]: 119
- Population Apoptotic (%) [2]: 41%
- Population Fragmented Nuclei (%) [2]: 28%
- Population Healthy Nuclei (%) [2]: 45%
- Population Hoechst High Intensity Objects (%) [2]: 4%
- Population Membrane Permeable-Phenotype (%) [2]: 1%
- Population Mitotic Cells (%) [2]: 58%
- Population Normal (%) [2]: 95%
- Population Pyknosed Nuclei (%) [2]: 25%
- Population Tubulin-Different-Phenotype (%) [2]: 60%
- Total Cell Count [2]: 127
- Population Apoptotic (%) [3]: 57%
- Population Fragmented Nuclei (%) [3]: 14%
- Population Healthy Nuclei (%) [3]: 64%
- Population Hoechst High Intensity Objects (%) [3]: 2%
- Population Membrane Permeable-Phenotype (%) [3]: 0%
- Population Mitochondria Different-Phenotype (%) [3]: 5%
- Population Mitotic Cells (%) [3]: 42%
- Population Normal (%) [3]: 97%
- Population Pyknosed Nuclei (%) [3]: 20%
- Population Tubulin-Different-Phenotype (%) [3]: 44%
- Total Cell Count [3]: 139
- Population Apoptotic (%) [4]: 50%
- Population Fragmented Nuclei (%) [4]: 26%
- Population Healthy Nuclei (%) [4]: 52%
- Population Membrane Permeable-Phenotype (%) [4]: 9%
- Population Mitochondria Different-Phenotype (%) [4]: 9%
- Population Mitotic Cells (%) [4]: 50%
- Population Pyknosed Nuclei (%) [4]: 21%
- Population Tubulin-Different-Phenotype (%) [4]: 59%
- Total Cell Count [4]: 141
- Population Apoptotic (%) [5]: 43%
- Population Fragmented Nuclei (%) [5]: 17%
- Population Healthy Nuclei (%) [5]: 69%
- Population Hoechst High Intensity Objects (%) [5]: 4%
- Population Membrane Permeable-Phenotype (%) [5]: 1%
- Population Mitochondria Different-Phenotype (%) [5]: 3%
- Population Mitotic Cells (%) [5]: 56%
- Population Normal (%) [5]: 95%
- Population Pyknosed Nuclei (%) [5]: 13%
- Population Tubulin-Different-Phenotype (%) [5]: 23%
- Total Cell Count [5]: 128
- Population Apoptotic (%) [6]: 46%
- Population Fragmented Nuclei (%) [6]: 29%
- Population Healthy Nuclei (%) [6]: 43%
- Population Hoechst High Intensity Objects (%) [6]: 9%
- Population Membrane Permeable-Phenotype (%) [6]: 6%
- Population Mitochondria Different-Phenotype (%) [6]: 6%
- Population Mitotic Cells (%) [6]: 53%
- Population Normal (%) [6]: 90%
- Population Pyknosed Nuclei (%) [6]: 27%
- Population Tubulin-Different-Phenotype (%) [6]: 64%
- Total Cell Count [6]: 121
- Population Apoptotic (%) [7]: 47%
- Population Fragmented Nuclei (%) [7]: 15%
- Population Healthy Nuclei (%) [7]: 68%
- Population Hoechst High Intensity Objects (%) [7]: 4%
- Population Membrane Permeable-Phenotype (%) [7]: 0%
- Population Mitochondria Different-Phenotype (%) [7]: 3%
- Population Mitotic Cells (%) [7]: 52%
- Population Normal (%) [7]: 95%
- Population Pyknosed Nuclei (%) [7]: 15%
- Population Tubulin-Different-Phenotype (%) [7]: 41%
- Total Cell Count [7]: 142
- Population Apoptotic (%) [8]: 58%
- Population Fragmented Nuclei (%) [8]: 29%
- Population Healthy Nuclei (%) [8]: 52%
- Population Hoechst High Intensity Objects (%) [8]: 2%
- Population Membrane Permeable-Phenotype (%) [8]: 6%
- Population Mitochondria Different-Phenotype (%) [8]: 12%
- Population Mitotic Cells (%) [8]: 41%
- Population Normal (%) [8]: 97%
- Population Pyknosed Nuclei (%) [8]: 17%
- Population Tubulin-Different-Phenotype (%) [8]: 62%
- Total Cell Count [8]: 141
- Population Apoptotic (%) [9]: 54%
- Population Fragmented Nuclei (%) [9]: 26%
- Population Healthy Nuclei (%) [9]: 65%
- Population Hoechst High Intensity Objects (%) [9]: 3%
- Population Membrane Permeable-Phenotype (%) [9]: 1%
- Population Mitochondria Different-Phenotype (%) [9]: 2%
- Population Mitotic Cells (%) [9]: 45%
- Population Normal (%) [9]: 96%
- Population Pyknosed Nuclei (%) [9]: 8%
- Population Tubulin-Different-Phenotype (%) [9]: 31%
- Total Cell Count [9]: 135
- Population Apoptotic (%) [10]: 52%
- Population Fragmented Nuclei (%) [10]: 29%
- Population Healthy Nuclei (%) [10]: 48%
- Population Hoechst High Intensity Objects (%) [10]: 7%
- Population Membrane Permeable-Phenotype (%) [10]: 7%
- Population Mitochondria Different-Phenotype (%) [10]: 10%
- Population Mitotic Cells (%) [10]: 48%
- Population Normal (%) [10]: 92%
- Population Pyknosed Nuclei (%) [10]: 21%
- Population Tubulin-Different-Phenotype (%) [10]: 57%
- Total Cell Count [10]: 124
- Population Apoptotic (%) [11]: 38%
- Population Fragmented Nuclei (%) [11]: 20%
- Population Healthy Nuclei (%) [11]: 69%
- Population Hoechst High Intensity Objects (%) [11]: 7%
- Population Membrane Permeable-Phenotype (%) [11]: 1%
- Population Mitochondria Different-Phenotype (%) [11]: 6%
- Population Mitotic Cells (%) [11]: 61%
- Population Normal (%) [11]: 92%
- Population Pyknosed Nuclei (%) [11]: 9%
- Population Tubulin-Different-Phenotype (%) [11]: 35%
- Total Cell Count [11]: 142
- Population Apoptotic (%) [12]: 42%
- Population Fragmented Nuclei (%) [12]: 32%
- Population Healthy Nuclei (%) [12]: 56%
- Population Hoechst High Intensity Objects (%) [12]: 5%
- Population Membrane Permeable-Phenotype (%) [12]: 5%
- Population Mitochondria Different-Phenotype (%) [12]: 9%
- Population Mitotic Cells (%) [12]: 57%
- Population Normal (%) [12]: 94%
- Population Pyknosed Nuclei (%) [12]: 10%
- Population Tubulin-Different-Phenotype (%) [12]: 54%
- Total Cell Count [12]: 140

Compound: Oc1c(CN2CCN(c3ccccn3)CC2)cc(Cl)c2cccnc12
- Population Apoptotic (%) [1]: 73%
- Population Fragmented Nuclei (%) [1]: 17%
- Population Healthy Nuclei (%) [1]: 68%
- Population Hoechst High Intensity Objects (%) [1]: 4%
- Population Membrane Permeable-Phenotype (%) [1]: 1%
- Population Mitochondria Different-Phenotype (%) [1]: 0%
- Population Mitotic Cells (%) [1]: 26%
- Population Normal (%) [1]: 95%
- Population Pyknosed Nuclei (%) [1]: 14%
- Population Tubulin-Different-Phenotype (%) [1]: 27%
- Total Cell Count [1]: 168
- Population Apoptotic (%) [2]: 57%
- Population Fragmented Nuclei (%) [2]: 27%
- Population Healthy Nuclei (%) [2]: 54%
- Population Hoechst High Intensity Objects (%) [2]: 5%
- Population Membrane Permeable-Phenotype (%) [2]: 8%
- Population Mitochondria Different-Phenotype (%) [2]: 6%
- Population Mitotic Cells (%) [2]: 42%
- Population Normal (%) [2]: 94%
- Population Pyknosed Nuclei (%) [2]: 18%
- Population Tubulin-Different-Phenotype (%) [2]: 43%
- Total Cell Count [2]: 152
- Population Apoptotic (%) [3]: 41%
- Population Fragmented Nuclei (%) [3]: 17%
- Population Healthy Nuclei (%) [3]: 54%
- Population Hoechst High Intensity Objects (%) [3]: 5%
- Population Membrane Permeable-Phenotype (%) [3]: 0%
- Population Mitochondria Different-Phenotype (%) [3]: 25%
- Population Mitotic Cells (%) [3]: 58%
- Population Normal (%) [3]: 94%
- Population Pyknosed Nuclei (%) [3]: 27%
- Population Tubulin-Different-Phenotype (%) [3]: 67%
- Total Cell Count [3]: 130
- Population Apoptotic (%) [4]: 33%
- Population Fragmented Nuclei (%) [4]: 25%
- Population Healthy Nuclei (%) [4]: 58%
- Population Hoechst High Intensity Objects (%) [4]: 2%
- Population Membrane Permeable-Phenotype (%) [4]: 2%
- Population Mitochondria Different-Phenotype (%) [4]: 9%
- Population Mitotic Cells (%) [4]: 66%
- Population Normal (%) [4]: 97%
- Population Pyknosed Nuclei (%) [4]: 16%
- Population Tubulin-Different-Phenotype (%) [4]: 62%
- Total Cell Count [4]: 131
- Population Apoptotic (%) [5]: 50%
- Population Fragmented Nuclei (%) [5]: 19%
- Population Healthy Nuclei (%) [5]: 67%
- Population Hoechst High Intensity Objects (%) [5]: 3%
- Population Membrane Permeable-Phenotype (%) [5]: 0%
- Population Mitochondria Different-Phenotype (%) [5]: 3%
- Population Mitotic Cells (%) [5]: 50%
- Population Normal (%) [5]: 96%
- Population Pyknosed Nuclei (%) [5]: 13%
- Population Tubulin-Different-Phenotype (%) [5]: 30%
- Total Cell Count [5]: 174
- Population Apoptotic (%) [6]: 45%
- Population Fragmented Nuclei (%) [6]: 29%
- Population Healthy Nuclei (%) [6]: 56%
- Population Hoechst High Intensity Objects (%) [6]: 5%
- Population Membrane Permeable-Phenotype (%) [6]: 8%
- Population Mitochondria Different-Phenotype (%) [6]: 7%
- Population Mitotic Cells (%) [6]: 55%
- Population Normal (%) [6]: 94%
- Population Tubulin-Different-Phenotype (%) [6]: 47%
- Total Cell Count [6]: 153
- Population Apoptotic (%) [7]: 89%
- Population Fragmented Nuclei (%) [7]: 26%
- Population Healthy Nuclei (%) [7]: 46%
- Population Hoechst High Intensity Objects (%) [7]: 0%
- Population Membrane Permeable-Phenotype (%) [7]: 1%
- Population Mitochondria Different-Phenotype (%) [7]: 15%
- Population Mitotic Cells (%) [7]: 10%
- Population Normal (%) [7]: 100%
- Population Pyknosed Nuclei (%) [7]: 27%
- Population Tubulin-Different-Phenotype (%) [7]: 57%
- Total Cell Count [7]: 139
- Population Apoptotic (%) [8]: 56%
- Population Fragmented Nuclei (%) [8]: 35%
- Population Healthy Nuclei (%) [8]: 41%
- Population Hoechst High Intensity Objects (%) [8]: 2%
- Population Mitochondria Different-Phenotype (%) [8]: 11%
- Population Mitotic Cells (%) [8]: 43%
- Population Normal (%) [8]: 97%
- Population Pyknosed Nuclei (%) [8]: 22%
- Population Tubulin-Different-Phenotype (%) [8]: 68%
- Total Cell Count [8]: 134
- Population Apoptotic (%) [9]: 54%
- Population Fragmented Nuclei (%) [9]: 17%
- Population Healthy Nuclei (%) [9]: 67%
- Population Hoechst High Intensity Objects (%) [9]: 5%
- Population Membrane Permeable-Phenotype (%) [9]: 1%
- Population Mitochondria Different-Phenotype (%) [9]: 1%
- Population Mitotic Cells (%) [9]: 45%
- Population Normal (%) [9]: 94%
- Population Pyknosed Nuclei (%) [9]: 14%
- Population Tubulin-Different-Phenotype (%) [9]: 35%
- Total Cell Count [9]: 158
- Population Apoptotic (%) [10]: 70%
- Population Fragmented Nuclei (%) [10]: 25%
- Population Healthy Nuclei (%) [10]: 66%
- Population Hoechst High Intensity Objects (%) [10]: 0%
- Population Membrane Permeable-Phenotype (%) [10]: 4%
- Population Mitochondria Different-Phenotype (%) [10]: 4%
- Population Mitotic Cells (%) [10]: 30%
- Population Normal (%) [10]: 99%
- Population Pyknosed Nuclei (%) [10]: 7%
- Population Tubulin-Different-Phenotype (%) [10]: 37%
- Total Cell Count [10]: 137
- Population Apoptotic (%) [11]: 85%
- Population Fragmented Nuclei (%) [11]: 31%
- Population Healthy Nuclei (%) [11]: 32%
- Population Hoechst High Intensity Objects (%) [11]: 2%
- Population Membrane Permeable-Phenotype (%) [11]: 0%
- Population Mitochondria Different-Phenotype (%) [11]: 9%
- Population Mitotic Cells (%) [11]: 14%
- Population Normal (%) [11]: 97%
- Population Pyknosed Nuclei (%) [11]: 35%
- Population Tubulin-Different-Phenotype (%) [11]: 38%
- Total Cell Count [11]: 137
- Population Apoptotic (%) [12]: 78%
- Population Fragmented Nuclei (%) [12]: 34%
- Population Healthy Nuclei (%) [12]: 41%
- Population Membrane Permeable-Phenotype (%) [12]: 1%
- Population Mitochondria Different-Phenotype (%) [12]: 7%
- Population Mitotic Cells (%) [12]: 21%
- Population Pyknosed Nuclei (%) [12]: 24%
- Population Tubulin-Different-Phenotype (%) [12]: 65%
